Results from different studies.
Each line is one published result; the experiments were not run side by side.
Target: Phosphorylase b kinase gamma catalytic chain, skeletal muscle/heart isoform (PHKG1, Homo sapiens, UniProt Q16816)

CNC(=O)c1ccc(Nc2ncc(C(F)(F)F)c(NCc3nccnc3N(C)S(C)(=O)=O)n2)cc1  remaining binding (cell-free assay; competition with immobilised ligand; 0.1 µM): 100%
Nc1nc(NC2CCCCC2)sc1C(=O)c1ccccc1  remaining activity (enzyme activity; inhibitor; 10 µM): 105%
FC(F)c1nc2ccccc2n1-c1nc(N2CCOCC2)nc(N2CCOCC2)n1  remaining activity (enzyme activity; inhibitor; 10 µM): 94%
CCCS(=O)(=O)Nc1ccc(F)c(C(=O)c2c[nH]c3ncc(-c4ccc(Cl)cc4)cc23)c1F  inhibition (enzyme activity; inhibitor; 1 µM): < 20%
CC(=O)Nc1c(C(C)=O)c(=O)n(C)c2nc(-c3ccc(Cl)cc3Cl)c(-c3ccc(Cl)cc3)cc12  remaining binding (cell-free assay; competition with immobilised ligand; 1 µM): 100%
COc1cccc2c(NCc3ccccc3)nc(-n3c(N)nc4ccccc43)nc12  inhibition (target engagement in cells; inhibitor; chemoproteomics; 20 mM): 6.1%
N[C@@H]1CCN(c2nccc(-c3cnn4ncccc34)n2)C1  remaining binding (binding; 1 µM): 100%
O=C1Nc2ccc(Cl)cc2C1=Cc1cc(Cl)c(O)c(Cl)c1  remaining signal (cell-free assay; 0.5 µM): 86.4%
Cn1c(=O)n(-c2ccc(C(C)(C)C#N)cc2)c2c3cc(-c4cnc5ccccc5c4)ccc3ncc21  remaining activity (enzyme activity; inhibitor; 10 µM): 95%
Cc1c(C(=O)O)cc(-c2ccc(C3CCNCC3)cc2)c2ccc(-c3ccc(C(F)(F)F)cc3)cc12  remaining binding (cell-free assay; competition with immobilised ligand; 1 µM): 100%
COc1cc2ncnc(Nc3ccc(Oc4ccccc4)cc3C)c2cc1OC  inhibition (enzyme activity; inhibitor; 1 µM): -1%
O=C(Nc1cnn(-c2csc(C(=O)NC3COC3)c2)c1)Nc1c(F)cccc1Cl  remaining activity (enzyme activity; inhibitor; 5 µM): 91.2%
C[C@@H]1CN(c2cc(-c3nn(C)c4ccc(OC5(C)CC5)cc34)ncn2)C[C@H](C)O1  remaining binding (cell-free assay; competition with immobilised ligand; 1 µM): 90%
Cc1ccc(C(=O)NCc2ccsc2)cc1C#Cc1cn(C(C)C)c2ncnc(N)c12  activity vs control (enzyme activity; inhibitor; 1 µM): 107%
CC(C)(O)[C@H]1CC[C@H](Nc2ccc3ncc(-c4cccc(C(F)(F)F)c4)n3n2)CC1  remaining activity (enzyme activity; inhibitor; 1 µM): 84.1%
CN1CC(Oc2cnc(C#N)cc2-c2ccn3nc(NC(=O)C4CC4)cc3c2)C1  inhibition (enzyme activity; inhibitor; 1 µM): 8%
O=C(Nc1cnc(Oc2ccc(F)cc2)nc1)N1CCc2ncccc2[C@@H]1c1ccc(F)cc1  remaining binding (cell-free assay; competition with immobilised ligand; 1 µM): 100%
Cc1sc(C(=O)NC2COC2)cc1-n1cc(NC(=O)Nc2c(F)cccc2Cl)cn1  remaining activity (enzyme activity; inhibitor; 10 µM): 84%
NS(=O)(=O)c1cc(NC(=O)Cc2ccccc2)ccc1Oc1cccc(Cl)c1  remaining binding (cell-free assay; competition with immobilised ligand; 1 µM): 87%
CC(C)(C)c1nc2c(s1)c1nc(N)ncc1c1ccc(NS(=O)(=O)c3c(F)cccc3F)c(F)c12  remaining activity (enzyme activity; inhibitor; radiometric; 1 µM): 98%
